SENP7 inh = inhibitors of human SENP7 protease; 330,000 tested, 1.5% active; recombinant SENP7, Z-RLRGG-aminoluciferin luminescence, 40 min; Q9BQF6; inhibition, % at 5 µM;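 active means inhibition above about 50% at the single test dose, limit read from the data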;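 further: plate controls were DMSO with enzyme for no effect and no enzyme buffer wells for full effect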
Target sequence (Q9BQF6 706-1050 limits assumed): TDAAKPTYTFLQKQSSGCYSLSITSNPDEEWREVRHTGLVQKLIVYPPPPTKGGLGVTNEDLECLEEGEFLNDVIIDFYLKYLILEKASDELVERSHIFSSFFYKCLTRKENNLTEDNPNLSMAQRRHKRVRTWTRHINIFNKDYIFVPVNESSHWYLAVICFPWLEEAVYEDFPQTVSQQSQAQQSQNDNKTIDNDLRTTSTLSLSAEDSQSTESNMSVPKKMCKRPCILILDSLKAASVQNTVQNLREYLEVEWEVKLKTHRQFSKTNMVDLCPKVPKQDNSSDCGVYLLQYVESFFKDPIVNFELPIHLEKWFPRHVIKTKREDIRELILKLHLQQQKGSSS
SENP1 inh = SENP1 (human) catalytic domain inhibition; recombinant SENP1 catalytic domain, CyPet-SUMO1-YPet FRET cleavage; inhibition, % at 10 µM; 360,000 tested, 0.21% active;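 active means inhibition at least 30% at 10 µM, raw YFP signal under a set limit, fluorescence ratio 0.5 to 1.5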;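 further: 0% = enzyme with DMSO and 100% = no enzyme wells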
Target sequence (Q9P0U3 419-644 limits assumed): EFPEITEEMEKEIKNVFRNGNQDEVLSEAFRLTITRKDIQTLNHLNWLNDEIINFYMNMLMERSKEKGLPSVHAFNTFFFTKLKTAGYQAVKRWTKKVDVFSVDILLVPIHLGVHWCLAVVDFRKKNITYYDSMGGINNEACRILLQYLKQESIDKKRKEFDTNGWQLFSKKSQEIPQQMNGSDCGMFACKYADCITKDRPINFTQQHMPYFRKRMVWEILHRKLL
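Assay system – human recombinant His6-tagged SENP1 catalytic domain enzyme · Input – SENP1 enzyme, 20 pM final · Buffer or medium – Tris pH 8 buffer plus EDTA, NaCl, BME, BSA, NP40, catalase · Schedule – 50 min reaction at room temperature · Technique – FRET read of cyan and yellow fluorescence · Control set – no-enzyme wells low, DMSO-plus-enzyme wells high control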
SENP8 block-1 = inhibitors of human SENP8 protease. inhibition, % at 10 µM. AID 2540. 330,000 tested, 1.2% active. purified SENP8, Z-RLRGG-aminoluciferin cleavage, luminescence. Q96LD8; in the data active means inhibition above about 50%
SENP6 inh = inhibitors of human SENP6 protease; 330,000 tested, 1.8% active; AID 2599; inhibition, % at 10 µM; Recombinant SENP6 catalytic domain, aminoluciferin luminescence;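 active means inhibition above about 50% at the single tested dose, limit read from the data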;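 further: plate controls were DMSO wells with enzyme for no effect and DMSO wells lacking enzyme for full effect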
CendR NRP1 mod = modulators of CendR peptide binding to human neuropilin-1. O14786. FAM-RPARPAR peptide binding to NRP-1, fluorescence polarization. inhibition, % at 25 µM. 360,000 tested, 0.85% active. AID 602438;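 active means inhibition or corrected inhibition above about 18%, plus a signal ratio from 0.5 to 1.5, limit read from the data, passing the limit was not always enough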
SENP8 block-2 = blocks human SENP8 cleavage of Nedd8 substrate. Q96LD8. recombinant SENP8, Nedd8 substrate fluorescence. inhibition, % at 20 µM. 360,000 tested, 0.64% active. AID 602440; in the data active means inhibition mostly above about 40%, no sharp cut-off; inactive means mostly below about 27%
* hit, by the source's call; . = no result given. A selection: hits, their analogues and other compounds. The true share with any hit is near 3.3%.

SMILES | SENP7 inh | SENP1 inh | SENP8 block-1 | SENP6 inh | CendR NRP1 mod | SENP8 block-2
CC(=O)N1c2ccc(S(=O)(=O)N3CCC(C(=O)Nc4cccc(C)c4)CC3)cc2CC1C (stereo unspecified) | 0 | 0 | 4 | -2 | 31* | -1
CCN1/C(=C/c2ccc3cc(C)ccc3[n+]2CC)Sc2ccc3sccc3c21 | 5 | 58* | 26 | -75 | -150 | 34
CS(=O)(=O)N(CC(=O)Nc1ccccc1-c1ccccc1)c1cccc(F)c1 | 1 | 3 | -2 | -5 | 27* | 13
Cc1c(C(=O)N2CCC2(C)C(=O)O)oc2ccccc12 (stereo unspecified) | . | 2 | . | . | 19 | 20
CC(C)NC(=O)C1(C)CCN1C(=O)c1cccn1C (stereo unspecified) | . | 1 | . | . | -1 | -27
COc1ccc(-c2[nH]ncc2CN(C)CCc2c(C)n[nH]c2C)c(F)c1 | 7 | 2 | 3 | -2 | 26* | -17
CC(NS(=O)(=O)c1cccc(C(=O)N(C)Cc2ccc(N3CCOCC3)cc2)c1)c1ccccc1 (stereo unspecified) | . | -1 | . | . | 2 | 17
COC(=O)c1ccc2nc(-c3ccccc3)c(Cc3ccccc3OC)n2c1 | . | 6 | . | . | -11 | -356
Cc1cc2cc3c(=O)[nH]c(=O)cc-3n(CC(O)C(O)C(O)CO)c2cc1C (stereo unspecified) | . | 21 | . | . | -112 | -38
Cc1ccc(C(=O)c2c(NC(=O)CSc3nnc(N)s3)sc3c2CCCC3)cc1 | -1 | 0 | 1 | -8 | 33* | -5
CC(=O)c1ccc(NC(=S)Nc2cccc3ccccc23)cc1 | 53* | -5 | 65* | 91* | 2 | -390
CCOC(=O)[C@]12CCCC=C1N(CCC1=CCCCC1)C(=O)[C@H](CC(=O)NCC13CC4CC(CC(C4)C1)C3)C2 | . | 1 | . | . | 22* | 8
Nc1c(C(=O)N/N=C/c2ccc(Cl)cc2)cnn1-c1ccccc1 | 6 | 2 | 8 | 4 | 19 | -40
C[C@@H]1CN([C@H](C)CO)C(=O)CCCn2nncc2CO[C@H]1CN(C)S(=O)(=O)c1ccc(C#N)cc1 | . | 0 | . | . | 2 | 4
CC(C)c1cc(Cn2c3ccccc3c(=O)n2C(C)Cn2cc(C3=CCCCC3)nn2)on1 (stereo unspecified) | . | -1 | . | . | -6 | -448
COc1ccc(C(=O)/C=C2/C(=O)Nc3ccccc32)cc1 | -1 | 3 | -5 | -35 | 4 | 22
Cc1c(C(=O)Nc2cccnc2)oc2ccc(Br)cc12 | 13 | 1 | 13 | 35 | -6 | 6
Brc1ccc2nc(-c3ccco3)c(CC3CCCCC3)n2c1 | . | -13 | . | . | -40 | -26
Cn1nc(-c2ccc(N3CCOCC3)c(NS(=O)(=O)c3ccc(Cl)cc3)c2)c2ccccc2c1=O | 5 | 3 | -1 | -18 | 26* | -37
CCOc1ccc(NC(=O)c2ccc(OC)cc2)cc1 | 7 | -1 | -7 | -41 | 7 | 24
Cc1ccc(Cl)cc1NC(=O)C[n+]1ccc(Cc2ccc([N+](=O)[O-])cc2)cc1 | 19 | 3 | 0 | 3 | 11 | 23
Cc1cnc(Nc2nc3ccccc3o2)nc1C(=O)Nc1cccc(C(F)(F)F)c1 | 4 | 2 | -3 | 10 | -1 | 2
CCOc1cc(N2CCOCC2)c(OCC)cc1NC(=O)CSc1cccc[n+]1[O-] | -12 | -1 | -12 | -7 | -8 | 47*
CCOc1cccc(CNCCO)c1OCc1ccc(Cl)cc1Cl | 2 | 0 | -4 | -19 | -6 | 14
CN(C)c1ccc(NC2=C(Cl)C(=O)c3ccccc3C2=O)cc1 | 3 | 1 | 9 | 38 | 14 | 43*
SMILES | SENP7 inh | SENP1 inh | SENP8 block-1 | SENP6 inh | CendR NRP1 mod | SENP8 block-2
COC(=O)c1c(NC(=O)c2ccccc2)sc(C(N)=O)c1C | -6 | -3 | 4 | -9 | -13 | -281
O=C(NNS(=O)(=O)c1ccccc1[N+](=O)[O-])c1cc2ccccc2cc1O | 3 | 3 | 1 | 0 | 23* | -1
Cc1ccc(N2C(=O)/C(=C\c3ccco3)SC2=S)cc1 | 13 | 1 | 1 | -4 | -30 | 48*
CC(OC(=O)C1CCN(S(=O)(=O)c2ccccc2)CC1)C(=O)Nc1ncc(Cl)cc1Cl (stereo unspecified) | 2 | -1 | 4 | 23 | -2 | 3
CCOC(=O)c1nn(-c2ccccc2)c(=O)c2c(NC(C)=O)scc12 | -5 | -4 | 6 | -14 | 7 | -109
O=c1ccc2cc3c([nH]c4ccc(Br)cc43)oc-2c1O | 17 | 12 | 0 | 32 | -291 | 101*
CCC1(C)Nc2ccccc2C(=O)N1O (stereo unspecified) | -4 | -1 | -7 | 1 | 26* | -216
COC(=O)[C@]12CCCCC=C1N(Cc1ccco1)C(=O)[C@H](CC(=O)NCc1cccc3ccccc13)C2 | . | -3 | . | . | -2 | 12
CCCCCn1c(N2CCN(c3cccc(Cl)c3)CC2)nc2c1c(=O)[nH]c(=O)n2C | -3 | 1 | 2 | -27 | 28* | 24
COC(=O)[C@]12CCCCC=C1N(Cc1ccccc1)C(=O)[C@H](CC(=O)NCCCN1CCCC1=O)C2 | . | 3 | . | . | -9 | 12
O=S(Cc1cc(Sc2ccccc2)nc(-c2ccccc2)n1)c1ccccc1 (stereo unspecified) | -3 | 3 | -1 | -20 | 2 | 15
Cc1cc(C)c(C(O)c2ncc(-c3cccc(F)c3)[nH]2)c(C)c1 (stereo unspecified) | . | -2 | . | . | -9 | 6
O=C(Cn1cnc2ccccc2c1=O)N/N=C/c1ccc(Br)cc1 | 4 | 3 | -2 | 8 | 23* | 22
c1ccc(CSc2nnc(-c3ccncc3)o2)cc1 | -6 | 3 | -5 | -17 | 26* | 17
COc1ccccc1S(=O)(=O)N(C)C[C@H]1Oc2ncc(Br)cc2C(=O)N([C@H](C)CO)C[C@H]1C | . | -5 | . | . | -14 | 1
Oc1ccccc1-c1ccn[nH]1 | 6 | 2 | 11 | 10 | 32* | 4
COc1ccc(S(=O)(=O)NC(C)C(=O)Nc2ccc3c(c2)OCO3)cc1OC (stereo unspecified) | -3 | -1 | 1 | -29 | 17* | 5
O=C(NC(=S)N1CCCC1)c1ccc(Cl)cc1 | -12 | 2 | 7 | 10 | 30* | 9
CSCCC(C(=O)NCc1ccccc1)n1c(Cc2cc(F)cc(F)c2)nc2ccccc21 (stereo unspecified) | . | 1 | . | . | 2 | 4
O=C(O)c1cc(N2N=C(C(F)(F)F)/C(=C/C=C/c3ccco3)C2=O)ccc1Cl | . | 33* | . | . | -110 | -48
C=CCC1(CC=C)CCCN1C(=O)c1cc(COc2cncc(Cl)c2)on1 | -8 | 1 | -6 | 2 | 5 | 4
Cc1ccc(-c2nc(N3CCN(C)CC3)c3ccccc3n2)cc1 | 4 | -1 | -5 | -4 | -14 | -3
Cc1cccc(C)c1NC(=O)C1(C)CN(S(C)(=O)=O)CC(=O)N1CC(F)(F)F (stereo unspecified) | . | -4 | . | . | -30 | 28
c1ccc(Nc2ccccc2)cc1 | 6 | 1 | -4 | -1 | -1 | 9

Source: PubChem BioAssay (Sanford-Burnham Center for Chemical Genomics)
